System: CCRF-CEM
Test: Growth inhibition of human CCRF-CEM cells at 10 uM after 48 hrs by SRB assay
Type: functional
Conditions: read-out: GI
In short: (§1)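 NCI primary one-dose screen. A single concentration of 10^-5 M was added to the cell culture, followed by 48 h incubation and an SRB protein-dye endpoint read spectrophotometrically. Results are growth percentage relative to untreated control cells, reported as % growth inhibition.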

Structure (SMILES) | inhibition of growth at 10 µM [%]
Cc1ccc(C2=Nc3ccc(Cl)cc3C3=NNCC(=O)NN23)cc1 | < 10
Cc1ccc(-c2nc3ccc(Cl)cc3c3nnnn23)cc1 | < 10
Cc1ccc(-c2nc3ccc(Cl)cc3c3nnc(S)n23)cc1 | 12

System: A549
Test: Growth inhibition of human A549 cells at 10 uM after 48 hrs by SRB assay
Type: functional
Conditions: A549, 48 h, read-out: GI
In short: as §1

Structure (SMILES) | inhibition of growth at 10 µM [%]
Cc1ccc(C(=O)Nc2ccc(Cl)cc2C(=O)Nc2ccccc2)cc1 | < 10
Cc1ccc(C2=Nc3ccc(Cl)cc3C3=NNCC(=O)NN23)cc1 | 11
Cc1ccc(-c2nc3ccc(Cl)cc3c3nnnn23)cc1 | 47
Cc1ccc(-c2nc3ccc(Cl)cc3c3nnc(S)n23)cc1 | 11

System: SK-OV-3
Test: Growth inhibition of human SKOV3 cells at 10 uM after 48 hrs by SRB assay
Type: functional
Conditions: SK-OV-3, 48 h, read-out: GI
In short: (§2)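 NCI-60 primary one-dose screen run at the US NCI, with human tumour lines from nine cancer types. Compound added once at 10^-5 M, followed by 48 h incubation. End point was sulforhodamine B protein staining read spectrophotometrically. Result given as percent growth of treated cells against untreated controls, reported as % growth inhibition.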

Structure (SMILES) | inhibition of growth at 10 µM [%]
Cc1ccc(C(=O)Nc2ccc(Cl)cc2C(=O)Nc2ccccc2)cc1 | 12
Cc1ccc(C2=Nc3ccc(Cl)cc3C3=NNCC(=O)NN23)cc1 | < 10
Cc1ccc(-c2nc3ccc(Cl)cc3c3nnnn23)cc1 | 12
Cc1ccc(-c2nc3ccc(Cl)cc3c3nnc(S)n23)cc1 | < 10

System: MDA-MB-435
Test: Growth inhibition of human MDA-MB-435 cells at 10 uM after 48 hrs by SRB assay
Type: functional
Conditions: MDA-MB-435, 48 h, read-out: GI
In short: as §2

Structure (SMILES) | inhibition of growth at 10 µM [%]
Cc1ccc(C(=O)Nc2ccc(Cl)cc2C(=O)Nc2ccccc2)cc1 | 11
Cc1ccc(C2=Nc3ccc(Cl)cc3C3=NNCC(=O)NN23)cc1 | < 10
Cc1ccc(-c2nc3ccc(Cl)cc3c3nnnn23)cc1 | 13
Cc1ccc(-c2nc3ccc(Cl)cc3c3nnc(S)n23)cc1 | < 10

System: SW-620
Test: Growth inhibition of human SW620 cells at 10 uM after 48 hrs by SRB assay
Type: functional
Conditions: SW-620, 48 h, read-out: GI
In short: as §2

Structure (SMILES) | inhibition of growth at 10 µM [%]
Cc1ccc(C(=O)Nc2ccc(Cl)cc2C(=O)Nc2ccccc2)cc1 | < 10
Cc1ccc(C2=Nc3ccc(Cl)cc3C3=NNCC(=O)NN23)cc1 | < 10
Cc1ccc(-c2nc3ccc(Cl)cc3c3nnnn23)cc1 | 17
Cc1ccc(-c2nc3ccc(Cl)cc3c3nnc(S)n23)cc1 | < 10

System: not listed separately
Test: Growth inhibition of human OVCAR3 cells at 10 uM after 48 hrs by SRB assay
Type: functional
Conditions: OVCAR-3, 48 h, read-out: GI
In short: as §2

Structure (SMILES) | inhibition of growth at 10 µM [%]
Cc1ccc(C(=O)Nc2ccc(Cl)cc2C(=O)Nc2ccccc2)cc1 | < 10
Cc1ccc(C2=Nc3ccc(Cl)cc3C3=NNCC(=O)NN23)cc1 | < 10
Cc1ccc(-c2nc3ccc(Cl)cc3c3nnnn23)cc1 | 11
Cc1ccc(-c2nc3ccc(Cl)cc3c3nnc(S)n23)cc1 | < 10

System: SK-MEL-28
Test: Growth inhibition of human SK-MEL-28 cells at 10 uM after 48 hrs by SRB assay
Type: functional
Conditions: SK-MEL-28, 48 h, read-out: GI
In short: as §2

Structure (SMILES) | inhibition of growth at 10 µM [%]
Cc1ccc(C(=O)Nc2ccc(Cl)cc2C(=O)Nc2ccccc2)cc1 | < 10
Cc1ccc(C2=Nc3ccc(Cl)cc3C3=NNCC(=O)NN23)cc1 | < 10
Cc1ccc(-c2nc3ccc(Cl)cc3c3nnnn23)cc1 | < 10
Cc1ccc(-c2nc3ccc(Cl)cc3c3nnc(S)n23)cc1 | < 10

System: A498
Test: Growth inhibition of human A498 cells at 10 uM after 48 hrs by SRB assay
Type: functional
Conditions: A498, 48 h, read-out: GI
In short: as §1

Structure (SMILES) | inhibition of growth at 10 µM [%]
Cc1ccc(C(=O)Nc2ccc(Cl)cc2C(=O)Nc2ccccc2)cc1 | < 10
Cc1ccc(C2=Nc3ccc(Cl)cc3C3=NNCC(=O)NN23)cc1 | 34
Cc1ccc(-c2nc3ccc(Cl)cc3c3nnnn23)cc1 | 11
Cc1ccc(-c2nc3ccc(Cl)cc3c3nnc(S)n23)cc1 | 19

System: not listed separately
Test: Growth inhibition of human OVCAR5 cells at 10 uM after 48 hrs by SRB assay
Type: functional
Conditions: OVCAR-5, 48 h, read-out: GI
In short: as §2

Structure (SMILES) | inhibition of growth at 10 µM [%]
Cc1ccc(C(=O)Nc2ccc(Cl)cc2C(=O)Nc2ccccc2)cc1 | 14
Cc1ccc(C2=Nc3ccc(Cl)cc3C3=NNCC(=O)NN23)cc1 | < 10
Cc1ccc(-c2nc3ccc(Cl)cc3c3nnnn23)cc1 | < 10
Cc1ccc(-c2nc3ccc(Cl)cc3c3nnc(S)n23)cc1 | < 10

System: KM12
Test: Growth inhibition of human KM12 cells at 10 uM after 48 hrs by SRB assay
Type: functional
Conditions: KM12, 48 h, read-out: GI
In short: as §2

Structure (SMILES) | inhibition of growth at 10 µM [%]
Cc1ccc(C(=O)Nc2ccc(Cl)cc2C(=O)Nc2ccccc2)cc1 | < 10
Cc1ccc(C2=Nc3ccc(Cl)cc3C3=NNCC(=O)NN23)cc1 | < 10
Cc1ccc(-c2nc3ccc(Cl)cc3c3nnnn23)cc1 | < 10
Cc1ccc(-c2nc3ccc(Cl)cc3c3nnc(S)n23)cc1 | 11

System: MCF7
Test: Growth inhibition of human MCF7 cells at 10 uM after 48 hrs by SRB assay
Type: functional
Conditions: MCF7, 48 h, read-out: GI
In short: as §2

Structure (SMILES) | inhibition of growth at 10 µM [%]
Cc1ccc(C(=O)Nc2ccc(Cl)cc2C(=O)Nc2ccccc2)cc1 | 11
Cc1ccc(C2=Nc3ccc(Cl)cc3C3=NNCC(=O)NN23)cc1 | < 10
Cc1ccc(-c2nc3ccc(Cl)cc3c3nnnn23)cc1 | < 10
Cc1ccc(-c2nc3ccc(Cl)cc3c3nnc(S)n23)cc1 | < 10

System: not listed separately
Test: Growth inhibition of human HOP92 cells at 10 uM after 48 hrs by SRB assay
Type: functional
Conditions: HOP-92, 48 h, read-out: GI
In short: as §2

Structure (SMILES) | inhibition of growth at 10 µM [%]
Cc1ccc(C(=O)Nc2ccc(Cl)cc2C(=O)Nc2ccccc2)cc1 | < 10
Cc1ccc(C2=Nc3ccc(Cl)cc3C3=NNCC(=O)NN23)cc1 | < 10
Cc1ccc(-c2nc3ccc(Cl)cc3c3nnnn23)cc1 | < 10
Cc1ccc(-c2nc3ccc(Cl)cc3c3nnc(S)n23)cc1 | < 10

System: M14
Test: Growth inhibition of human M14 cells at 10 uM after 48 hrs by SRB assay
Type: functional
Conditions: M14, 48 h, read-out: GI
In short: as §2

Structure (SMILES) | inhibition of growth at 10 µM [%]
Cc1ccc(C(=O)Nc2ccc(Cl)cc2C(=O)Nc2ccccc2)cc1 | < 10
Cc1ccc(C2=Nc3ccc(Cl)cc3C3=NNCC(=O)NN23)cc1 | < 10
Cc1ccc(-c2nc3ccc(Cl)cc3c3nnnn23)cc1 | < 10
Cc1ccc(-c2nc3ccc(Cl)cc3c3nnc(S)n23)cc1 | < 10

System: HL-60(TB)
Test: Growth inhibition of human HL-60(TB) cells at 10 uM after 48 hrs by SRB assay
Type: functional
Conditions: HL-60, 48 h, read-out: GI
In short: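 NCI 60-cell-line primary screen: compound added at single concentration 10^-5 M, cultures incubated 48 h; end point by sulforhodamine B protein staining read spectrophotometrically; result given as growth percentage of treated versus untreated control cells, reported as % growth inhibition.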

Structure (SMILES) | inhibition of growth at 10 µM [%]
Cc1ccc(C2=Nc3ccc(Cl)cc3C3=NNCC(=O)NN23)cc1 | < 10
Cc1ccc(-c2nc3ccc(Cl)cc3c3nnnn23)cc1 | < 10
Cc1ccc(-c2nc3ccc(Cl)cc3c3nnc(S)n23)cc1 | < 10

System: CAKI-1
Test: Growth inhibition of human CAKI-1 cells at 10 uM after 48 hrs by SRB assay
Type: functional
Conditions: CAKI-1, 48 h, read-out: GI
In short: as §1

Structure (SMILES) | inhibition of growth at 10 µM [%]
Cc1ccc(C(=O)Nc2ccc(Cl)cc2C(=O)Nc2ccccc2)cc1 | 18
Cc1ccc(C2=Nc3ccc(Cl)cc3C3=NNCC(=O)NN23)cc1 | 14
Cc1ccc(-c2nc3ccc(Cl)cc3c3nnnn23)cc1 | 25
Cc1ccc(-c2nc3ccc(Cl)cc3c3nnc(S)n23)cc1 | 15

System: not listed separately
Test: Growth inhibition of human UO31 cells at 10 uM after 48 hrs by SRB assay
Type: functional
Conditions: UO-31, 48 h, read-out: GI
In short: as §2

Structure (SMILES) | inhibition of growth at 10 µM [%]
Cc1ccc(C(=O)Nc2ccc(Cl)cc2C(=O)Nc2ccccc2)cc1 | < 10
Cc1ccc(C2=Nc3ccc(Cl)cc3C3=NNCC(=O)NN23)cc1 | 18
Cc1ccc(-c2nc3ccc(Cl)cc3c3nnnn23)cc1 | 24
Cc1ccc(-c2nc3ccc(Cl)cc3c3nnc(S)n23)cc1 | < 10

System: not listed separately
Test: Growth inhibition of human Hs578T cells at 10 uM after 48 hrs by SRB assay
Type: functional
Conditions: Hs-578T, read-out: GI
In short: as §2

Structure (SMILES) | inhibition of growth at 10 µM [%]
Cc1ccc(C(=O)Nc2ccc(Cl)cc2C(=O)Nc2ccccc2)cc1 | < 10
Cc1ccc(C2=Nc3ccc(Cl)cc3C3=NNCC(=O)NN23)cc1 | < 10
Cc1ccc(-c2nc3ccc(Cl)cc3c3nnnn23)cc1 | < 10
Cc1ccc(-c2nc3ccc(Cl)cc3c3nnc(S)n23)cc1 | < 10

System: ACHN
Test: Growth inhibition of human ACHN cells at 10 uM after 48 hrs by SRB assay
Type: functional
Conditions: read-out: GI
In short: as §1

Structure (SMILES) | inhibition of growth at 10 µM [%]
Cc1ccc(C(=O)Nc2ccc(Cl)cc2C(=O)Nc2ccccc2)cc1 | 17
Cc1ccc(C2=Nc3ccc(Cl)cc3C3=NNCC(=O)NN23)cc1 | < 10
Cc1ccc(-c2nc3ccc(Cl)cc3c3nnnn23)cc1 | < 10
Cc1ccc(-c2nc3ccc(Cl)cc3c3nnc(S)n23)cc1 | < 10

System: not listed separately
Test: Growth inhibition of human EKVX cells at 10 uM after 48 hrs by SRB assay
Type: functional
Conditions: read-out: GI
In short: as §2

Structure (SMILES) | inhibition of growth at 10 µM [%]
Cc1ccc(C(=O)Nc2ccc(Cl)cc2C(=O)Nc2ccccc2)cc1 | < 10
Cc1ccc(C2=Nc3ccc(Cl)cc3C3=NNCC(=O)NN23)cc1 | 12
Cc1ccc(-c2nc3ccc(Cl)cc3c3nnnn23)cc1 | 11
Cc1ccc(-c2nc3ccc(Cl)cc3c3nnc(S)n23)cc1 | 11

System: NCI-H23
Test: Growth inhibition of human NCI-H23 cells at 10 uM after 48 hrs by SRB assay
Type: functional
Conditions: NCI-H23, 48 h, read-out: GI
In short: as §2

Structure (SMILES) | inhibition of growth at 10 µM [%]
Cc1ccc(C(=O)Nc2ccc(Cl)cc2C(=O)Nc2ccccc2)cc1 | < 10
Cc1ccc(C2=Nc3ccc(Cl)cc3C3=NNCC(=O)NN23)cc1 | < 10
Cc1ccc(-c2nc3ccc(Cl)cc3c3nnnn23)cc1 | < 10
Cc1ccc(-c2nc3ccc(Cl)cc3c3nnc(S)n23)cc1 | < 10

System: HOP-62
Test: Growth inhibition of human HOP62 cells at 10 uM after 48 hrs by SRB assay
Type: functional
Conditions: HOP-62, 48 h, read-out: GI
In short: as §2

Structure (SMILES) | inhibition of growth at 10 µM [%]
Cc1ccc(C(=O)Nc2ccc(Cl)cc2C(=O)Nc2ccccc2)cc1 | 29
Cc1ccc(C2=Nc3ccc(Cl)cc3C3=NNCC(=O)NN23)cc1 | < 10
Cc1ccc(-c2nc3ccc(Cl)cc3c3nnnn23)cc1 | 51
Cc1ccc(-c2nc3ccc(Cl)cc3c3nnc(S)n23)cc1 | < 10
